Activity calls are given as the source filed them. The rule behind the calls is not given here.
Experiments:
MDA-MB-231 [1] = test: Induction of apoptosis in human MDA-MB-231 cells assessed as reduction of cdc2 phosphorylation at T161 catalytic site at 10 uM by Western blot analysis; type: functional, cell-based; settings: TDE = time-dependent effect
Method in brief: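 MDA-MB-231 cells were treated with 10 µM compound for 1, 3, 6, 12 and 24 h and lysed. Equal protein was resolved by 10% SDS–PAGE and immunoblotted for phospho-cdc2 (T161, Y15), cdc2 and cyclin B, with actin as loading standard and ECL detection.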

MDA-MB-231 [2] = test: Induction of apoptosis in human MDA-MB-231 cells assessed as increase in Bax protein level at 10 uM after 48 hrs by Western blotting; type: functional, cell-based
Method in brief: (§1)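 MDA-MB-231 cells were treated with vehicle or 10 µM compound for 48 h (and 72 h). Lysates were cleared and protein measured by BCA. Equal protein was run on 10% SDS–PAGE and transferred to PVDF, blocked in 5% milk overnight, and probed 2 h with anti-Bcl-2, Bax or PARP. HRP secondary was applied for 1 h, with ECL detection.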

MDA-MB-231 [3] = test: Drug uptake in human MDA-MB-231 cell cytoplasm at 10 uM after 1 hr using propidium iodide staining by two-photon confocal microscopy; type: ADME, cell-based; settings: mda-mb-231, 1 h
Method in brief: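 Cells (5 × 10^5) were treated with 10 µM compound for 1 h, PBS-washed and fixed in 4% formaldehyde. Nuclei were stained with propidium iodide for 5 min before mounting. Imaging used two-photon confocal microscopy, 63× oil, excitation 720 nm, emission 480–520 nm, with DIC for morphology.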

[4] = target: Cyclin-dependent kinase 1/cyclin B1 (Homo sapiens) (UniProt P06493+P14635); settings: at 0.1 µM
Chain of Cyclin-dependent kinase 1/cyclin B1 (Homo sapiens) (P06493 whole entry, looked up): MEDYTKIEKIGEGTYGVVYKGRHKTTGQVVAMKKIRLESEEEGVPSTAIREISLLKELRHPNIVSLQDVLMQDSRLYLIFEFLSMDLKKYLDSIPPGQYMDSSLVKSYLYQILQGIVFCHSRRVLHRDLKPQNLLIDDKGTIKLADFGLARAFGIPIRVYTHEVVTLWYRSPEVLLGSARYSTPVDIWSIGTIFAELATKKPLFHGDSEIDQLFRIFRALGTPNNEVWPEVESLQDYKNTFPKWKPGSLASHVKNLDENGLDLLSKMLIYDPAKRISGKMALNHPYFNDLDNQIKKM
Chain of Cyclin-dependent kinase 1/cyclin B1 (Homo sapiens) (P14635 whole entry, looked up): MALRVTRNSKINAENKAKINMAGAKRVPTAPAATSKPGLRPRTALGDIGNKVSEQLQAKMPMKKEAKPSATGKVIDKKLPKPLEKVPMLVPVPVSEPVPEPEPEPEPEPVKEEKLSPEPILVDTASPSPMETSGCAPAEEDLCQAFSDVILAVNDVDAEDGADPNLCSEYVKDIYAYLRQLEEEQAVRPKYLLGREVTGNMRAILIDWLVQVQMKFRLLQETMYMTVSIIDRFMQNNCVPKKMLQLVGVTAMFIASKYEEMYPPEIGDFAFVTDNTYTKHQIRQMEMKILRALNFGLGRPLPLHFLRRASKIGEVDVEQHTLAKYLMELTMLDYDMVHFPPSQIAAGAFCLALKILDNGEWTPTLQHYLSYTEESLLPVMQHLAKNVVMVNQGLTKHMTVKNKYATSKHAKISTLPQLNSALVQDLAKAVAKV

MDA-MB-231 [5] = test: Antiproliferative activity against estrogen receptor-deficient human MDA-MB-231 cells after 48 hrs by WST-1 assay; type: functional, cell-based; settings: MDA-MB-231, 48 h
Method in brief: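 Cells seeded at 3000/well in DMEM with 10% FBS and left 24 h. Compounds in DMSO were serially diluted in medium (1–100 µM) and added in triplicate. WST-1 was read 48 h after addition: 2–3 h incubation, absorbance at 450 nm with 630 nm reference. IC50 interpolated from log concentration versus fraction surviving; mean (SEM) of triplicate experiments.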

Homo sapiens = species on record: Homo sapiens; test: Binding affinity to human breast cancer tissue at 10 uM after 1 hr by two-photon confocal microscopic analysis; type: functional
Method in brief: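 Breast cancer tissue sections were dewaxed and rehydrated, then given epitope retrieval for 20 min at 100 °C. They were blocked with goat serum, exposed to 10 µM compound or dansyl ethylenediamine control for 1 h at room temperature, washed and mounted. Dansyl fluorescence was imaged.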

MCF7 [6] = test: Cell cycle arrest in human MCF7 cells assessed as accumulation at G2/M phase at 5 to 10 uM after 24 hrs using propidium iodide staining by flow cytometry; type: functional, cell-based
Method in brief: (§2)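 Asynchronous cells were treated with 5 or 10 µM compound or DMSO for 24 h (also 16 and 40 h). They were trypsinized, washed in PBS and fixed/permeabilized in 70% ethanol. Staining was with RNase and propidium iodide for 30 min in the dark at room temperature, followed by flow cytometry. Phase percentages are given minus DMSO control; mean of triplicates.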

MCF7 [7] = test: Induction of apoptosis in human MCF7 cells assessed as aberrant gross morphological changes at 10 uM after 48 hrs using propidium iodide staining by confocal microscopic analysis; type: functional, cell-based
MCF7 [8] = test: Cell cycle arrest in human MCF7 cells assessed as accumulation at G2/M phase at 5 to 10 uM after 16 to 40 hrs using propidium iodide staining by flow cytometry; type: functional, cell-based; method in brief: as §2
MCF7 [9] = test: Ratio of IC50 for human CL 10.3 cells expressing p-glycoprotein to IC50 for human MCF7 cells; type: functional
Method in brief: (§3)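 MCF-7 and its P-glycoprotein-overexpressing MDR subline CL 10.3 were grown in DMEM with 10% heat-inactivated FBS. Compounds in DMSO were serially diluted in medium and given to cells for 72 h. Read-out was WST-1 reduction (450 nm, 630 nm reference). IC50 interpolated from log concentration versus fraction surviving; mean (SEM) of triplicates. Ratio is CL 10.3 IC50 over MCF-7 IC50.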

MDA-MB-231 [10] = test: Cell cycle arrest in human MDA-MB-231 cells assessed as accumulation at G2/M phase at 5 to 10 uM after 24 hrs using propidium iodide staining by flow cytometry; type: functional, cell-based; method in brief: as §2
MDA-MB-231 [11] = test: Induction of apoptosis in human MDA-MB-231 cells assessed as decrease in Bcl2 protein level at 10 uM after 48 hrs by Western blotting; type: functional, cell-based; method in brief: as §1
MDA-MB-231 [12] = test: Induction of apoptosis in human MDA-MB-231 cells assessed as decrease in caspase 3 protein level at 10 uM after 48 hrs by Western blotting; type: functional, cell-based
MCF7 [13] = test: Antiproliferative activity against human MCF7 cells expressing estrogen receptor after 72 hrs by WST-1 assay; type: functional, cell-based; settings: MCF7, 72 h; method in brief: as §3
[14] = target: CDK3/cyclin E (Homo sapiens) (UniProt P24864+O96020+Q00526); test: Inhibition of human CDK3/cyclin E at 0.1 uM after 40 mins relative to control; type: protein-complex assay
Chain of CDK3/cyclin E (Homo sapiens) (O96020 whole entry, looked up): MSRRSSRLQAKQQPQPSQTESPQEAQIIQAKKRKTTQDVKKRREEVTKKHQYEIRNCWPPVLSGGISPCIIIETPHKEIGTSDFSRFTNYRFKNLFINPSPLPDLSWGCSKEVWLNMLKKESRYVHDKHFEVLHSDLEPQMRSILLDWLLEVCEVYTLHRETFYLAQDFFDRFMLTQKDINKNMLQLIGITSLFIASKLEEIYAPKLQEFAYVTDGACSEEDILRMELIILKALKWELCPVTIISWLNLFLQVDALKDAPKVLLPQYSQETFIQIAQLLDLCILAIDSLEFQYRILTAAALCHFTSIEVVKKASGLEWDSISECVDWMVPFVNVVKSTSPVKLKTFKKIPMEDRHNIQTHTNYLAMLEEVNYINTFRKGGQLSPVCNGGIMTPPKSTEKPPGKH
Chain of CDK3/cyclin E (Homo sapiens) (P24864 whole entry, looked up): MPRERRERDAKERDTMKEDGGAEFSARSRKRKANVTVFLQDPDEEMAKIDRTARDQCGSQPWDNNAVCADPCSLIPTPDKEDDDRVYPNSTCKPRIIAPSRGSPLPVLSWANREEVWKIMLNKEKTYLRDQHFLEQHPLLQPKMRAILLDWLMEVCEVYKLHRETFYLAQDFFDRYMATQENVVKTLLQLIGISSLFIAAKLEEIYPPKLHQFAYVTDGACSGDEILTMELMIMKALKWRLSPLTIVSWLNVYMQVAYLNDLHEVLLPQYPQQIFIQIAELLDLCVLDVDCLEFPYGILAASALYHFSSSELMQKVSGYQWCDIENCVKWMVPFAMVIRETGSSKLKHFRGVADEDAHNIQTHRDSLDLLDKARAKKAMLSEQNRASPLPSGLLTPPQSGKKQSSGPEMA
Chain of CDK3/cyclin E (Homo sapiens) (Q00526 whole entry, looked up): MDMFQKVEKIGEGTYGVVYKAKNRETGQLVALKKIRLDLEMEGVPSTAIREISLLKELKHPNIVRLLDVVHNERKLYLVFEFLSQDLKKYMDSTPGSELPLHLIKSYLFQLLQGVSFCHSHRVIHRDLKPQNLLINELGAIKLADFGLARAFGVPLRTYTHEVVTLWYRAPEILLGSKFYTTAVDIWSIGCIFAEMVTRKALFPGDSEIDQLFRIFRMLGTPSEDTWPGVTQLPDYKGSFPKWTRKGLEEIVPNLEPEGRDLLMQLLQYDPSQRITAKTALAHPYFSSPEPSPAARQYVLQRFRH
Method in brief: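 Radiometric screen at 100 nM compound against purified human CDK/cyclin (5–10 mU). Incubation 40 min at room temperature, stopped with phosphoric acid. Read by filtermat scintillation. Activity expressed as % of control, N = 2.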

Activity (MDA-MB-231 [3]): Active | inhibition [4]: 35% | IC50 (MDA-MB-231 [5]): 4.06 µM | Activity (Homo sapiens): Active | IC50 (MCF7 [13]): 4.5 µM | inhibition [14]: 65%
Compound: CC(C)[C@H](CO)Nc1nc(Nc2ccc(C(=O)NCCNS(=O)(=O)c3cccc4c(N(C)C)cccc34)c(Cl)c2)c2ncn(C(C)C)c2n1
inhibition (MDA-MB-231 [1]): tde | Activity (MDA-MB-231 [2]): Active | Activity (MCF7 [6]): Active | Activity (MCF7 [7]): Active | Activity (MCF7 [8]): Active | Ratio IC50 (MCF7 [9]): 9.8 | Activity (MDA-MB-231 [10]): Active | Activity (MDA-MB-231 [11]): Active | Activity (MDA-MB-231 [12]): Active

From ChEMBL document CHEMBL1765024, “Fluorescent cyclin-dependent kinase inhibitors block the proliferation of human breast cancer cells” (Bioorg Med Chem, 2011)
